According to ChEMBL document CHEMBL3992547, “Antimicrobial activity of rhodanine-3-acetic acid derivatives” (Bioorg Med Chem, 2017):
Values after ≈ are worked out from the molar mass of the structure shown. Active and inactive are the calls of the source. The rule behind the calls is not given here.

Columns and labels:
Mycobacterium avium [1] = test: Antimycobacterial activity against Mycobacterium avium 330/88 measured after 14 days by micromethod; assay type: functional; details: 330/88, 336 h
[2] = Solubility of the compound in Sula's semisynthetic medium up to 1 mM; assay type: physicochemical
Mycobacterium avium [3] = test: Antimycobacterial activity against Mycobacterium avium 330/88 measured after 21 days by micromethod; assay type: functional; details: 330/88, 504 h
Klebsiella pneumoniae [4] = test: Antibacterial activity against Klebsiella pneumoniae D 11750/08 up to 500 uM incubated for 24 to 48 hrs under dark condition by microdilution broth assay; assay type: functional
Method in brief: (§1)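 Broth microdilution per M07-A07, modified, in Mueller-Hinton broth adjusted to pH 7.4 (±0.2). Inoculum is prepared in sterile water to McFarland 0.5 (1.5 × 10⁸ CFU/mL). Plates are incubated in the dark at 35 °C in humid air. MIC is read after 24 and 48 h as at least 95% growth reduction versus control (IC₉₅).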

Pichia kudriavzevii = test: Antifungal activity against Candida krusei E28 after 24 to 48 hrs hrs by microdilution broth assay; assay type: functional
Method in brief: (§2)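 Broth microdilution per CLSI M27-A3 and M38-A2 in RPMI 1640 with glutamine, buffered to pH 7.0 with MOPS. Compounds are diluted in DMSO. Final inoculum is 5 × 10³ CFU/mL for yeasts and 0.5–5 × 10⁴ CFU/mL for moulds. Plates are incubated in the dark at 35 °C in humid air and read visually and/or at 540 nm after 24 and 48 h. MIC is ≥80% growth reduction (IC₈₀) for yeasts and ≥50% (IC₅₀) for filamentous fungi.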

[5] = test system: Mycobacterium tuberculosis; test: Antimycobacterial activity against Mycobacterium tuberculosis H37Rv 331/88 measured after 21 days by micromethod; assay type: functional; details: H37Rv 331/88, 504 h
Mycobacterium kansasii [6] = test: Antimycobacterial activity against Mycobacterium kansasii isolate 6509/96 after 14 days by micromethod; assay type: functional; details: isolate 6509/96, 336 h
Mycobacterium kansasii [7] = test: Antimycobacterial activity against Mycobacterium kansasii isolate 235/80 after 14 days by micromethod; assay type: functional; details: isolate 235/80, 336 h
Mycobacterium kansasii [8] = test: Antimycobacterial activity against Mycobacterium kansasii isolate 6509/96 after 7 days by micromethod; assay type: functional; details: isolate 6509/96, 168 h
Pseudomonas aeruginosa = test: Antibacterial activity against Pseudomonas aeruginosa CCM 1961 up to 500 uM incubated for 24 to 48 hrs under dark condition by microdilution broth assay; assay type: functional; method in brief: as §1
Lichtheimia corymbifera = test: Antifungal activity against Absidia corymbifera 272 after 24 to 48 hrs hrs by microdilution broth assay; assay type: functional; method in brief: as §2
Mycobacterium kansasii [9] = test: Antimycobacterial activity against Mycobacterium kansasii isolate 235/80 after 21 days by micromethod; assay type: functional; details: isolate 235/80, 504 h
Mycobacterium kansasii [10] = test: Antimycobacterial activity against Mycobacterium kansasii isolate 6509/96 after 21 days by micromethod; assay type: functional; details: isolate 6509/96, 504 h
Mycobacterium kansasii [11] = test: Antimycobacterial activity against Mycobacterium kansasii isolate 235/80 after 7 days by micromethod; assay type: functional; details: isolate 235/80, 168 h
Klebsiella pneumoniae [12] = test: Antibacterial activity against ESBL positive Klebsiella pneumoniae J 14368/08 up to 500 uM incubated for 24 to 48 hrs under dark condition by microdilution broth assay; assay type: functional; method in brief: as §1
[13] = test system: Mycobacterium tuberculosis; test: Antimycobacterial activity against Mycobacterium tuberculosis H37Rv 331/88 measured after 14 days by micromethod; assay type: functional; details: H37Rv 331/88, 336 h
[14] = test system: Staphylococcus epidermidis; test: Antibacterial activity against Staphylococcus epidermidis H 6966/08 incubated for 24 hrs under dark condition by microdilution broth assay; assay type: functional; details: H 6966/08, 24 h; method in brief: as §1
Enterococcus [15] = test: Antibacterial activity against Enterococcus sp. J 14365/08 incubated for 24 hrs under dark condition by microdilution broth assay; details: J 14365/08, 24 h
Escherichia coli [16] = test: Antibacterial activity against Escherichia coli CCM 4517 incubated for 24 hrs under dark condition by microdilution broth assay; assay type: functional; details: CCM 4517, 24 h; method in brief: as §1
Staphylococcus aureus [17] = test: Antibacterial activity against Staphylococcus aureus CCM 4516/08 incubated for 48 hrs under dark condition by microdilution broth assay; assay type: functional; details: CCM 4516/08, 48 h; method in brief: as §1
Staphylococcus aureus [18] = test: Antibacterial activity against Staphylococcus aureus CCM 4516/08 incubated for 24 hrs under dark condition by microdilution broth assay; assay type: functional; details: CCM 4516/08, 24 h; method in brief: as §1
Escherichia coli [19] = test: Antibacterial activity against Escherichia coli CCM 4517 incubated for 48 hrs under dark condition by microdilution broth assay; assay type: functional; details: CCM 4517, 48 h; method in brief: as §1
[20] = test system: Staphylococcus epidermidis; test: Antibacterial activity against Staphylococcus epidermidis H 6966/08 incubated for 48 hrs under dark condition by microdilution broth assay; assay type: functional; details: H 6966/08, 48 h; method in brief: as §1
Enterococcus [21] = test: Antibacterial activity against Enterococcus sp. J 14365/08 incubated for 48 hrs under dark condition by microdilution broth assay; details: J 14365/08, 48 h
Staphylococcus aureus [22] = test: Antibacterial activity against methicillin-resistant Staphylococcus aureus H 5996/08 incubated for 24 hrs under dark condition by microdilution broth assay; assay type: functional; details: H 5996/08, 24 h
Method in brief: (§3)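 Microdilution broth method modified per M07-A07, in Mueller-Hinton broth adjusted to pH 7.4 (±0.2). Inoculum made in sterile water to 0.5 McFarland (1.5 × 10⁸ CFU/mL). Plates incubated in the dark at 35 °C in a humid atmosphere, with reads at 24 and 48 h. MIC taken as at least 95% growth reduction (IC₉₅) versus control.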

Staphylococcus aureus [23] = test: Antibacterial activity against methicillin-resistant Staphylococcus aureus H 5996/08 incubated for 48 hrs under dark condition by microdilution broth assay; assay type: functional; details: H 5996/08, 48 h; method in brief: as §3

Cc1ccc(NC(=O)CN2C(=O)CSC2=S)cc1
MIC (Mycobacterium avium [1]): 1000 µM (≈ 280 µg/mL)
solubility [2]: Soluble
MIC (Mycobacterium avium [3]): > 1000 µM
Activity (Klebsiella pneumoniae [4]): inactive
Activity (Pichia kudriavzevii): inactive
MIC [5]: 500 µM (≈ 140 µg/mL)
MIC (Mycobacterium kansasii [6]): 500 µM (≈ 140 µg/mL)
MIC (Mycobacterium kansasii [7]): 500 µM (≈ 140 µg/mL)
MIC (Mycobacterium kansasii [8]): 500 µM (≈ 140 µg/mL)
Activity (Pseudomonas aeruginosa): inactive
Activity (Lichtheimia corymbifera): inactive
MIC (Mycobacterium kansasii [9]): 500 µM (≈ 140 µg/mL)
MIC (Mycobacterium kansasii [10]): 500 µM (≈ 140 µg/mL)
MIC (Mycobacterium kansasii [11]): 250 µM (≈ 70.1 µg/mL)
Activity (Klebsiella pneumoniae [12]): inactive
MIC [13]: 500 µM (≈ 140 µg/mL)

COc1ccc(NC(=O)CN2C(=O)CSC2=S)cc1
MIC (Mycobacterium avium [1]): 1000 µM (≈ 296 µg/mL)
solubility [2]: Soluble
MIC (Mycobacterium avium [3]): > 1000 µM
Activity (Klebsiella pneumoniae [4]): inactive
Activity (Pichia kudriavzevii): inactive
MIC [5]: 1000 µM (≈ 296 µg/mL)
MIC (Mycobacterium kansasii [6]): 500 µM (≈ 148 µg/mL)
MIC (Mycobacterium kansasii [7]): 500 µM (≈ 148 µg/mL)
MIC (Mycobacterium kansasii [8]): 500 µM (≈ 148 µg/mL)
Activity (Pseudomonas aeruginosa): inactive
Activity (Lichtheimia corymbifera): inactive
MIC (Mycobacterium kansasii [9]): 1000 µM (≈ 296 µg/mL)
MIC (Mycobacterium kansasii [10]): 1000 µM (≈ 296 µg/mL)
MIC (Mycobacterium kansasii [11]): 500 µM (≈ 148 µg/mL)
Activity (Klebsiella pneumoniae [12]): inactive
MIC [13]: 500 µM (≈ 148 µg/mL)

O=C(CN1C(=O)CSC1=S)Nc1ccc(C(F)(F)F)cc1
MIC (Mycobacterium avium [1]): > 1000 µM
solubility [2]: Soluble
MIC (Mycobacterium avium [3]): > 1000 µM
Activity (Klebsiella pneumoniae [4]): inactive
Activity (Pichia kudriavzevii): inactive
MIC [5]: 1000 µM (≈ 334 µg/mL)
MIC (Mycobacterium kansasii [6]): 1000 µM (≈ 334 µg/mL)
MIC (Mycobacterium kansasii [7]): 1000 µM (≈ 334 µg/mL)
MIC (Mycobacterium kansasii [8]): 1000 µM (≈ 334 µg/mL)
Activity (Pseudomonas aeruginosa): inactive
Activity (Lichtheimia corymbifera): inactive
MIC (Mycobacterium kansasii [9]): 1000 µM (≈ 334 µg/mL)
MIC (Mycobacterium kansasii [10]): 1000 µM (≈ 334 µg/mL)
MIC (Mycobacterium kansasii [11]): 1000 µM (≈ 334 µg/mL)
Activity (Klebsiella pneumoniae [12]): inactive
MIC [13]: 500 µM (≈ 167 µg/mL)

O=C(O)CN1C(=O)/C(=C/c2cc(Cl)ccc2O)SC1=S
MIC95 [14]: 62.5 µM (≈ 20.6 µg/mL)
MIC (Mycobacterium avium [1]): 62.5 µM (≈ 20.6 µg/mL)
MIC95 (Enterococcus [15]): 125 µM (≈ 41.2 µg/mL)
solubility [2]: Soluble
MIC (Mycobacterium avium [3]): 62.5 µM (≈ 20.6 µg/mL)
Activity (Klebsiella pneumoniae [4]): inactive
Activity (Pichia kudriavzevii): inactive
MIC [5]: 62.5 µM (≈ 20.6 µg/mL)
MIC95 (Escherichia coli [16]): 500 µM (≈ 165 µg/mL)
MIC (Mycobacterium kansasii [6]): 62.5 µM (≈ 20.6 µg/mL)
MIC (Mycobacterium kansasii [7]): 62.5 µM (≈ 20.6 µg/mL)
MIC (Mycobacterium kansasii [8]): 32 µM (≈ 10.6 µg/mL)
Activity (Pseudomonas aeruginosa): inactive
Activity (Lichtheimia corymbifera): inactive
MIC95 (Staphylococcus aureus [17]): 250 µM (≈ 82.4 µg/mL)
MIC (Mycobacterium kansasii [9]): 62.5 µM (≈ 20.6 µg/mL)
MIC95 (Staphylococcus aureus [18]): 250 µM (≈ 82.4 µg/mL)
MIC95 (Escherichia coli [19]): > 500 µM
MIC (Mycobacterium kansasii [10]): 125 µM (≈ 41.2 µg/mL)
MIC (Mycobacterium kansasii [11]): 32 µM (≈ 10.6 µg/mL)
MIC95 [20]: 62.5 µM (≈ 20.6 µg/mL)
MIC95 (Enterococcus [21]): 500 µM (≈ 165 µg/mL)
MIC95 (Staphylococcus aureus [22]): 125 µM (≈ 41.2 µg/mL)
Activity (Klebsiella pneumoniae [12]): inactive
MIC95 (Staphylococcus aureus [23]): 125 µM (≈ 41.2 µg/mL)
MIC [13]: 32 µM (≈ 10.6 µg/mL)

NNC(=O)c1ccncc1 [ISONIAZID]
MIC (Mycobacterium avium [1]): > 250 µM
MIC (Mycobacterium avium [3]): > 250 µM
MIC [5]: 1 µM (≈ 0.137 µg/mL)
MIC (Mycobacterium kansasii [6]): 8 µM (≈ 1.1 µg/mL)
MIC (Mycobacterium kansasii [7]): > 250 µM
MIC (Mycobacterium kansasii [8]): 4 µM (≈ 0.549 µg/mL)
MIC (Mycobacterium kansasii [9]): > 250 µM
MIC (Mycobacterium kansasii [10]): 16 µM (≈ 2.19 µg/mL)
MIC (Mycobacterium kansasii [11]): > 250 µM
MIC [13]: 0.5 µM (≈ 0.0686 µg/mL)

O=C(CN1C(=O)CSC1=S)Oc1ccccc1
MIC95 [14]: > 125 µM
MIC (Mycobacterium avium [1]): 1000 µM (≈ 267 µg/mL)
MIC95 (Enterococcus [15]): 125 µM (≈ 33.4 µg/mL)
solubility [2]: Soluble
MIC (Mycobacterium avium [3]): 1000 µM (≈ 267 µg/mL)
Activity (Klebsiella pneumoniae [4]): inactive
Activity (Pichia kudriavzevii): inactive
MIC [5]: 1000 µM (≈ 267 µg/mL)
MIC95 (Escherichia coli [16]): > 125 µM
MIC (Mycobacterium kansasii [6]): 1000 µM (≈ 267 µg/mL)
MIC (Mycobacterium kansasii [7]): 1000 µM (≈ 267 µg/mL)
MIC (Mycobacterium kansasii [8]): 500 µM (≈ 134 µg/mL)
Activity (Pseudomonas aeruginosa): inactive
Activity (Lichtheimia corymbifera): inactive
MIC95 (Staphylococcus aureus [17]): > 125 µM
MIC (Mycobacterium kansasii [9]): 1000 µM (≈ 267 µg/mL)
MIC95 (Staphylococcus aureus [18]): > 125 µM
MIC95 (Escherichia coli [19]): > 125 µM
MIC (Mycobacterium kansasii [10]): 1000 µM (≈ 267 µg/mL)
MIC (Mycobacterium kansasii [11]): 500 µM (≈ 134 µg/mL)
MIC95 [20]: > 125 µM
MIC95 (Enterococcus [21]): > 125 µM
MIC95 (Staphylococcus aureus [22]): > 125 µM
Activity (Klebsiella pneumoniae [12]): inactive
MIC95 (Staphylococcus aureus [23]): > 125 µM
MIC [13]: 1000 µM (≈ 267 µg/mL)
